RGS4 inh: inhibitors of human RGS4. actives 0.45% (n = 310,000). P49798. B-score at 10 µM. HEK293 M3R/RGS4 inducible, Fluo-4 calcium flux; active compounds read high; triggered by carbachol at its EC20;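 active = B-score, a plate-corrected calcium signal, over three deviations above library mean, with baseline fluorescence within five deviations of library mean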;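 note: RGS4 expression induced by doxycycline in cells with stable M3 receptor; B-score is computed from the integrated fluorescence ratio over baseline after carbachol; higher B-score means a larger calcium signal and so more RGS4 inhibition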
Target sequence (P49798 whole entry, looked up): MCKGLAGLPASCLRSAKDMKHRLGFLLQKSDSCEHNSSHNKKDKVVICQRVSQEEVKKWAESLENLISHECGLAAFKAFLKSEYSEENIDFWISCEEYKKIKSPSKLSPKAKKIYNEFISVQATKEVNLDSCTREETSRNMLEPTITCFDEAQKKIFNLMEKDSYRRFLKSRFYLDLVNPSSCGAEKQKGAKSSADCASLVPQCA
MrgX1 antag: blocks BAM8-22 activation of human MrgX1 receptor. Q96LB2. B-score at 10 µM. MRGX1-HEK293 calcium flux, Fluo-4, BAM8-22 antagonism; active compounds read low. actives 1.3% (n = 310,000);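 active = calcium-response B-score plate-corrected more than 3 library SD below zero, starting fluorescence within 5 deviations, no agonist response on first addition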;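 note: peak minus trough fluorescence over baseline after final BAM8-22 challenge near maximal dose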
Target sequence (Q96LB2 whole entry, looked up): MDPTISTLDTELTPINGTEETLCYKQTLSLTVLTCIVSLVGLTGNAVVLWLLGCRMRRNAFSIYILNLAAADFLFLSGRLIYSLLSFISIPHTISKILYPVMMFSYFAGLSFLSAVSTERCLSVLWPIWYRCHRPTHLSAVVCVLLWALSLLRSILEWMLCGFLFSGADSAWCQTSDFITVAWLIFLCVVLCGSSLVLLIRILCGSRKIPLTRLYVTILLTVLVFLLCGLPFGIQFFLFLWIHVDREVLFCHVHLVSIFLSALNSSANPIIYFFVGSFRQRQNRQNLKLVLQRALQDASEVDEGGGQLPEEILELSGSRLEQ
MrgX1 PAM: allosterically activates human MrgX1 receptor signaling. B-score at 10 µM. Q96LB2. MrgX1-HEK293, Fluo-4 calcium flux, FDSS; active compounds read high. AID 588675. actives 0.63% (n = 310,000);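 active = plate-corrected calcium response at least 3 library SD above typical, normal starting fluorescence, not activating the receptor alone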;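 note: compound read alongside a low EC10 to EC30 dose of BAM8-22 agonist; peak minus trough fluorescence over baseline measured at the second addition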
MrgX1 ag: human MrgX1 receptor agonism, primary screen; actives 0.44% (n = 310,000); MrgX1-HEK293 cells, Fluo-4 calcium fluorescence, agonist mode; active compounds read high; Q96LB2; B-score at 10 µM;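 active = calcium response B-score plate-corrected fluorescence ratio at least 3 library SD, with starting fluorescence B-score inside 5 SD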
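System – MrgX1-expressing HEK293 cells · Incubation – cells plated overnight, dye loaded 0.5 h 37 °C, 0.5 h room temperature · Technique – kinetic Fluo-4 NW fluorescence of intracellular calcium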
RGS4 pot: potentiators or activators of RGS4; HEK293 M3R/inducible RGS4, carbachol calcium flux Fluo4; active compounds read low; B-score at 10 µM; actives 0.92% (n = 310,000); AID 463111;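 active = B-score of the integrated calcium signal more than 4 SD below the library mean, with starting fluorescence not abnormally high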;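 note: negative B-score means reduced calcium response which marks RGS4 activation or potentiation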
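Material: Inducible-RGS4 HEK293 cells carrying M3 receptor; also added: carbachol at ECmax as muscarinic agonist stimulus; incubation: compound preincubation 20 min at room temperature before agonist; signal: Fluo4-AM (2 µM) calcium-flux fluorescence, kinetic read; measure: integrated calcium ratio converted to B score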
The depositor's hits bear a star. In the library only some 3.5% were active in any assay of this set; here they are far more common.

CNC[C@@H](CC1CCCCC1)NC[C@H](CC(C)C)NCCc1cccc(C(F)(F)F)c1 was read as RGS4 inh inactive, MrgX1 antag inactive, MrgX1 PAM inactive, MrgX1 ag inactive and RGS4 pot -7.31*.
For CCOC(=O)c1[nH]c2cc(OC)c(OC)cc2c1NC(=O)C(C)N1CCN(Cc2ccccc2)CC1 (stereo unspecified) the results were RGS4 inh inactive, MrgX1 antag inactive, MrgX1 PAM inactive, MrgX1 ag inactive and RGS4 pot -8.65*.
For COc1ccc(Cl)cc1C(=O)NNC(=S)NC(=O)c1cc(-c2ccccc2)nc2ccccc12 the results were RGS4 inh inactive, MrgX1 antag -6.54*, MrgX1 PAM inactive, MrgX1 ag inactive and RGS4 pot -9.78*.
`Cc1cc(C)cc(-n2c(C)cc(/C=N/NC(=O)c3cccc([N+](=O)[O-])c3C)c2C)c1` gave RGS4 inh inactive, MrgX1 antag inactive, MrgX1 PAM inactive, MrgX1 ag inactive and RGS4 pot -7.35*.
`CN1CCN(NC(=O)Nc2ccc(F)cc2)CC1` gave RGS4 inh inactive, MrgX1 antag inactive, MrgX1 PAM inactive, MrgX1 ag inactive and RGS4 pot inactive.
CCN1CCN(S(=O)(=O)c2c(C)[nH]c(C)c2C(=O)N2CCCCC2)CC1 was read as RGS4 inh inactive, MrgX1 antag inactive, MrgX1 PAM inactive, MrgX1 ag inactive and RGS4 pot inactive.
For O=[N+]([O-])CC(c1ccc(F)cc1)c1c[nH]c2ccccc12 (stereo unspecified) the results were RGS4 inh inactive, MrgX1 antag inactive, MrgX1 PAM 6.51*, MrgX1 ag inactive and RGS4 pot inactive.
For S=C(Nc1ccc(N2CCOCC2)cc1)Nc1ccc2nc(-c3ccco3)c(-c3ccco3)nc2c1 the results were RGS4 inh inactive, MrgX1 antag inactive, MrgX1 PAM inactive, MrgX1 ag inactive and RGS4 pot -7.04*.
Screening NS(=O)(=O)c1cccc(NC(=O)Cn2nc(C(=O)O)c3ccccc3c2=O)c1 returned RGS4 inh inactive, MrgX1 antag inactive, MrgX1 PAM inactive, MrgX1 ag inactive and RGS4 pot inactive.
Screening O=C(CCN1CCN(c2ccc([N+](=O)[O-])cc2)CC1)c1ccc(Cl)cc1 returned RGS4 inh inactive, MrgX1 antag inactive, MrgX1 PAM inactive, MrgX1 ag inactive and RGS4 pot inactive.
Screening C[N+]1(CC(=O)OC2CCCCCCCCCCC2)CCCC1 returned RGS4 inh inactive, MrgX1 antag inactive, MrgX1 PAM inactive, MrgX1 ag inactive and RGS4 pot -7.23*.
Screening COc1cccc(CC2(CO)CCCN(Cc3sc(N4CCCC4)nc3Cl)C2)c1 (stereo unspecified) returned RGS4 inh inactive, MrgX1 antag inactive, MrgX1 PAM inactive, MrgX1 ag inactive and RGS4 pot inactive.
Screening CN(CC(=O)Nc1ccccc1Cl)C(=O)COC(=O)c1cnccn1 returned RGS4 inh inactive, MrgX1 antag inactive, MrgX1 PAM inactive, MrgX1 ag inactive and RGS4 pot inactive.
O=c1oc2ccccc2nc1/C=C(O)/C=C/c1ccc(F)cc1 was read as RGS4 inh inactive, MrgX1 antag inactive, MrgX1 PAM inactive, MrgX1 ag inactive and RGS4 pot inactive.
Cc1ccc(N(CC(=O)N2CCc3ccccc3C2)S(C)(=O)=O)cc1 was read as RGS4 inh inactive, MrgX1 antag inactive, MrgX1 PAM inactive, MrgX1 ag inactive and RGS4 pot inactive.
`Fc1ccc([C@@H]2CCNC[C@H]2COc2ccc3c(c2)OCO3)cc1` gave RGS4 inh inactive, MrgX1 antag inactive, MrgX1 PAM inactive, MrgX1 ag inactive and RGS4 pot -7.09*.
`O=C1ON=C(c2ccc(Cl)cc2)/C1=C/c1ccc(O)cc1` gave RGS4 inh inactive, MrgX1 antag inactive, MrgX1 PAM inactive, MrgX1 ag 34.2* and RGS4 pot inactive.
Screening CC(COc1ccccc1Cc1ccccc1)N1CCCCC1 (stereo unspecified) returned RGS4 inh inactive, MrgX1 antag inactive, MrgX1 PAM inactive, MrgX1 ag inactive and RGS4 pot -7.38*.
Screening COc1ccc(-c2ccc(-c3nc4ccc(C)cn4c3NC3CCCCC3)cc2OC)cc1 returned RGS4 inh inactive, MrgX1 antag inactive, MrgX1 PAM inactive, MrgX1 ag inactive and RGS4 pot inactive.
`COc1ccc(/C=N/OC/C(O)=C(\C#N)c2nc3ccccc3[nH]2)cc1` gave RGS4 inh inactive, MrgX1 antag -5.62*, MrgX1 PAM inactive, MrgX1 ag inactive and RGS4 pot inactive.
CCC(=O)Nc1cccc(C(=O)/C=C/c2ccccc2)c1 was read as RGS4 inh inactive, MrgX1 antag inactive, MrgX1 PAM inactive, MrgX1 ag 35.4* and RGS4 pot inactive.
For CCc1cccc(C)c1NC(=S)NCCc1c(C)[nH]c2ccc(C)cc12 the results were RGS4 inh inactive, MrgX1 antag inactive, MrgX1 PAM inactive, MrgX1 ag inactive and RGS4 pot inactive.
`CCn1c2ccccc2c2cc(NC(=O)c3coc(=O)c(Br)c3)ccc21` gave RGS4 inh inactive, MrgX1 antag inactive, MrgX1 PAM inactive, MrgX1 ag inactive and RGS4 pot inactive.
Screening CCOc1ccc(CN2CCC(C(=O)N3CCN(c4ccccc4F)CC3)CC2)cc1OC returned RGS4 inh inactive, MrgX1 antag inactive, MrgX1 PAM inactive, MrgX1 ag inactive and RGS4 pot inactive.
`CCOC(=O)C1CCN(Cc2cccc(Oc3ccc(Cl)cc3)c2)CC1` gave RGS4 inh inactive, MrgX1 antag inactive, MrgX1 PAM inactive, MrgX1 ag inactive and RGS4 pot inactive.
For Cc1nc2c3cc(Cl)ccc3n(CCN3CCCCC3)c2s1 the results were RGS4 inh inactive, MrgX1 antag inactive, MrgX1 PAM 11.4*, MrgX1 ag inactive and RGS4 pot inactive.
Cc1ccc(CNC(=O)COC(=O)c2cnc(C)cn2)cc1 was read as RGS4 inh inactive, MrgX1 antag inactive, MrgX1 PAM inactive, MrgX1 ag inactive and RGS4 pot inactive.
Screening Cc1ccc(NC(=O)CSCC(=O)NCc2cccc(C(F)(F)F)c2)cc1 returned RGS4 inh inactive, MrgX1 antag inactive, MrgX1 PAM inactive, MrgX1 ag inactive and RGS4 pot inactive.
`COC(=O)Cn1cc(C(=O)C(C)(C)C)c2ccccc21` gave RGS4 inh inactive, MrgX1 antag inactive, MrgX1 PAM inactive, MrgX1 ag inactive and RGS4 pot inactive.

Compound activity (PubChem BioAssay)
